Columns and labels:
[1] = system: PKB Ser 473 phosphorylation in NIH3T3 cells; assay: Western blot of serum-stimulated PKB Ser 473 phosphorylation; assay type: cell-based, mouse
p110α = p110α (Bos taurus, UniProt P32871); assay: In vitro lipid kinase assay, GST-p110α; assay type: biochemical
NIH3T3 cells [2] = assay: Cell division and growth curves; assay type: cell-based, mouse; conditions: 800 nM
type IIγ PtdInsP kinase = molecular target: T1, type IIγ PtdInsP kinase (Homo sapiens, UniProt Q8TBX8); assay: In vitro lipid kinase assay, type IIγ PtdInsP kinase; assay type: biochemical; conditions: even at 10 μM; data not shown
T1 sequence (Q8TBX8 1-421): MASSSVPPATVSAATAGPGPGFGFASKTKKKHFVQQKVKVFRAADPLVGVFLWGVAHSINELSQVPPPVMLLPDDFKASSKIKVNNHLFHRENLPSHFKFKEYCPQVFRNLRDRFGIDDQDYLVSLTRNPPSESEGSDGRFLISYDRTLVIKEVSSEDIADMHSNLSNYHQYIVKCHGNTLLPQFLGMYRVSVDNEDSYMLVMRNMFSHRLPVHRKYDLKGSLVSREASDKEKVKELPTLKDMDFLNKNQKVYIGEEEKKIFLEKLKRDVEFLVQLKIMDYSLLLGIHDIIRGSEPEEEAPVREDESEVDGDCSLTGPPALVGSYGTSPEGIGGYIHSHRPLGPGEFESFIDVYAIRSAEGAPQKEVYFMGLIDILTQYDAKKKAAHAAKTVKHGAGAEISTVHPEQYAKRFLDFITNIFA

ecotropic MLV retrovirus = assay: Viral production assay; assay type: cell-based, human; conditions: 800 nM, TEFLY Mo producer cells
NIH3T3 cells [3] = assay: Lysotracker staining of swollen vesicles; assay type: cell-based, mouse; conditions: 800 nM 3 h, Lysotracker Red DND-99
Method in brief: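 NIH3T3 cells were exposed to test compound at 800 nM for 3 h. Lysotracker Red DND-99 (100 nM) was added to the medium for the final 0.5 h, and the acidotropic dye was imaged in the enlarged vesicles.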

NIH3T3 cells [4] = assay: In vivo measurement of phosphoinositide levels in 32P-labelled cells; assay type: cell-based, mouse; conditions: 800 nM
type Iα PtdInsP kinase = assay: In vitro lipid kinase assay, type Iα PtdInsP kinase; assay type: biochemical, mouse

Sequence of p110α (P32871 whole entry): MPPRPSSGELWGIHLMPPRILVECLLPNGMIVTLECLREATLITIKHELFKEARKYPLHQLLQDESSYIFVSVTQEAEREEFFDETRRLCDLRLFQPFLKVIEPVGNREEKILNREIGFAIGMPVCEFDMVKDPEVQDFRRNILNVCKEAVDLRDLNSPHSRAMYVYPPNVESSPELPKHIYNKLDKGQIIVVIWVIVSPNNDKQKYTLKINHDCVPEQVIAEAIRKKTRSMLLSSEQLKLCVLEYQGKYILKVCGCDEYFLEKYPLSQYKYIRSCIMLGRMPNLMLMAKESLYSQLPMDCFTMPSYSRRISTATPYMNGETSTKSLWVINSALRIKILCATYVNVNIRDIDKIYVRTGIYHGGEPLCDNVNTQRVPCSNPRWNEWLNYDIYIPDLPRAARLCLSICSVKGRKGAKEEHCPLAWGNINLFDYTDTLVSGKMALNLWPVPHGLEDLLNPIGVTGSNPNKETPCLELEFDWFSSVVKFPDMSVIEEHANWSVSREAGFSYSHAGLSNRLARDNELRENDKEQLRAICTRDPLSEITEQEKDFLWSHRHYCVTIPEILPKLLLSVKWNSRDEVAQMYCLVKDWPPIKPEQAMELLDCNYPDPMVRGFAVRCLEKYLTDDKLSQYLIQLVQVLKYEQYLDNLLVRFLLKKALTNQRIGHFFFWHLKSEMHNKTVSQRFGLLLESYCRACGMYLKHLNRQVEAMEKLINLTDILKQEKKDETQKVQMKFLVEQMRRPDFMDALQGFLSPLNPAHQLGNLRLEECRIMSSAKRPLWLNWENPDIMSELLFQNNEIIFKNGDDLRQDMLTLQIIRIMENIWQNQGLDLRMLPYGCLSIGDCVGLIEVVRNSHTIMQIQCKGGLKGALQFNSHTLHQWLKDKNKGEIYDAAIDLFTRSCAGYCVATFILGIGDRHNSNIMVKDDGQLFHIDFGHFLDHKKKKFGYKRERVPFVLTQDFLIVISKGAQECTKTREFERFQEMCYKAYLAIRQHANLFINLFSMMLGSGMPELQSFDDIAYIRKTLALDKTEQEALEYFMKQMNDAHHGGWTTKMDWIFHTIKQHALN

SMILES | Effect on PKB Ser 473 phosphorylation ([1]; 800 nM) | IC50 (p110α; p110α IC50, 50 μM ATP, 100 μM PtdIns substrate) [µM] | p110α IC50 fold higher than for PIKfyve (p110α; same assay conditions) [fold] | Effect on cell division (NIH3T3 cells [2]) | Inhibition of type IIγ PtdInsP kinase (type IIγ PtdInsP kinase) | Reduction of virus released into the medium (ecotropic MLV retrovirus) [%] | Acidification of swollen vesicles (NIH3T3 cells [3]) | Decrease of PtdIns(3,5)P2 production (NIH3T3 cells [4]) [%] | Decrease of PtdIns(4,5)P2 (NIH3T3 cells [4]) | Effect on all other phosphoinositides identified (NIH3T3 cells [4]) | type Iα PtdInsP kinase IC50 fold greater than against PIKfyve (type Iα PtdInsP kinase) | IC50 (type Iα PtdInsP kinase; read-out: type Iα PtdInsP kinase IC50, mouse enzyme, data not shown) [µM] | Effect on serum-stimulated phosphorylation of PKB ([1]; increasing concentrations)
Nc1ccc(C(=O)Nc2cccc(-c3nc(N4CCOCC4)c4oc5ncccc5c4n3)c2)cn1 [YM201636] | no influence | 3 | ~100 | does not inhibit cell division | did not inhibit | 80 | poorly acidified | 80 | around 20% | remained largely unaltered | around 100 fold | > 2 | –
Oc1cccc(-c2nc(N3CCOCC3)c3oc4ncccc4c3n2)c1 [YM211103] | – | – | – | – | – | – | – | – | – | – | – | – | decreased
